# Measurements of several laboratories.
# Lines come from different studies, so protocols differ.
# Target: Ephrin type-A receptor 6 (EPHA6, Homo sapiens, UniProt Q9UF33)
# Residues used in one study (Q9UF33 23-1036): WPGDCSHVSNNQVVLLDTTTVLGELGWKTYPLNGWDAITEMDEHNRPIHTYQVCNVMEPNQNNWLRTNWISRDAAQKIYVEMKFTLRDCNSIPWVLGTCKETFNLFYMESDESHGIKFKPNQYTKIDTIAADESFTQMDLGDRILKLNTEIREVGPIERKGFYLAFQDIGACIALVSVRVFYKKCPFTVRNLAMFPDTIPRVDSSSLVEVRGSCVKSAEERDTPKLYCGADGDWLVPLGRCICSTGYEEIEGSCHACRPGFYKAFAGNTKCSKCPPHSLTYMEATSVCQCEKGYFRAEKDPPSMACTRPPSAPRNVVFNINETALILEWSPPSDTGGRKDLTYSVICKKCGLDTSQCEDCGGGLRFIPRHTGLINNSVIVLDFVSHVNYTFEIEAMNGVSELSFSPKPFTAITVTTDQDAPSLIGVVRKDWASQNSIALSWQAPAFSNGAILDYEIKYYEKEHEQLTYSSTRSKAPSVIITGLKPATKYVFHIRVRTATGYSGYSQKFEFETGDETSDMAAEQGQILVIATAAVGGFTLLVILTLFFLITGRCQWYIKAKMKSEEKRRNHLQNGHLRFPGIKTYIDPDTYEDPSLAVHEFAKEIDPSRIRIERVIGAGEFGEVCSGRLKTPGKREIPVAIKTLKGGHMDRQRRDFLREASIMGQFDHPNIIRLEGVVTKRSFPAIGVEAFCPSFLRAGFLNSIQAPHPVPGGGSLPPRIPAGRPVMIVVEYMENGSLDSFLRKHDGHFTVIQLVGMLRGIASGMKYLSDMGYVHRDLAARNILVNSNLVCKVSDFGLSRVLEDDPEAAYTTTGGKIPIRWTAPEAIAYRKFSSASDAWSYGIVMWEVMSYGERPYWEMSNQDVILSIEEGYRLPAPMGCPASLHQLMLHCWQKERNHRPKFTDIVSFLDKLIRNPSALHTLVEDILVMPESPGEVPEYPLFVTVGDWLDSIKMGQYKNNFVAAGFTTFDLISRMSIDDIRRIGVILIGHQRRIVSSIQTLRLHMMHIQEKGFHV
SMILES,read-out,technique,tested at,remaining binding [%]
CNCc1ccccc1-c1csc([C@@H](C)Nc2nc(C)nc3cc(OC)c(OC)cc23)c1,cell-free assay,competition with immobilised ligand,1 µM,96
CNC(=O)[C@@H]1CC[C@@H](n2c(-c3ccc4cnccc4c3)nc3ccc(C(=O)NCc4cccc(C(N)=O)c4)cc32)C1,binding,competition with immobilised ligand,1 µM,100
CC(=O)N1CCC(c2ccc(C(=O)NC3=NCCN3)cc2C(F)(F)F)CC1,cell-free assay,competition with immobilised ligand,1 µM,98
F[C@@H]1CCN(c2nccc(-c3cnn4ncccc34)n2)C1,binding,,1 µM,80
O=C(NCCCN1CCOCC1)c1ccc(Nc2nccc(-c3cc4ccccc4s3)n2)cc1,binding,competition with immobilised ligand,1 µM,97
CCN1CCN(Cc2ccc(C(=O)Nc3ccc(C)c(Oc4ccc5c(c4)CC(=O)N5)c3)cc2C(F)(F)F)CC1,binding,competition with immobilised ligand,1 µM,100
CCS(=O)(=O)c1cc2cc(C[C@@](O)(CC(C)(C)c3ccc(F)cc3C(N)=O)C(F)(F)F)[nH]c2cn1,cell-free assay,competition with immobilised ligand,1 µM,100
Cc1cnn2ncc(-c3ccnc(N(C)C)n3)c2c1,binding,,1 µM,100
Cc1nc(Cc2cccc(C(F)(F)F)c2)sc1-c1ccc(C(N)=O)nc1,cell-free assay,competition with immobilised ligand,1 µM,96
O=C(c1ccc(Nc2ncc(Cl)c(-c3ccc(Cl)s3)n2)cc1)N1CCC(N2CCCC2)CC1,binding,competition with immobilised ligand,1 µM,51
FC(F)(F)Oc1cccc(-c2cnc3ccc(-c4ccncc4)nn23)c1,cell-free assay,competition with immobilised ligand,5 µM,93
CN(c1nccc(-c2cnn3ncccc23)n1)C1CC1,binding,,1 µM,99
CCCCN(CCCC)C(=O)CN1C[C@H](c2cc(OC)c3c(c2)OCO3)[C@@H](C(=O)O)[C@@H]1CC(C)(C)CCC,cell-free assay,competition with immobilised ligand,1 µM,100
Cc1cnc(Nc2ccc(C(=O)N3CCC(N4CCCC4)CC3)cc2)nc1-c1cc2ccccc2s1,binding,competition with immobilised ligand,1 µM,65
N[C@H]1CCN(c2nccc(-c3cnn4ncccc34)n2)C1,binding,,1 µM,100
O=C(NCC1CCOCC1)c1n[nH]cc1NC(=O)c1c(F)cccc1F,binding,competition with immobilised ligand,1 µM,100
C[C@H]1CCN(c2nccc(-c3cnn4ncccc34)n2)C1,binding,,1 µM,100
O=C(Nc1cccnn1)N1CCC(=Cc2cccc(Oc3ccc(C(F)(F)F)cn3)c2)CC1,cell-free assay,competition with immobilised ligand,1 µM,78
CN(CCCC(F)(F)F)c1nccc(-c2cnn3ncccc23)n1,binding,,1 µM,89
c1cncc(-c2cccc(Nc3nccc(NC4CCCCC4)n3)c2)c1,binding,competition with immobilised ligand,10 µM,96
COc1cnc(Nc2cccc(S(N)(=O)=O)c2)nc1N1CCN(c2ccccc2)C(=O)C1,binding,competition with immobilised ligand,1 µM,100
